Measured values as given in paper PMC4618645 (Pharmacology Research & Perspectives, 2015).
Where “and” joins values, the source holds several entries; their conditions need not be identical. Identical values can stand only once. Entries after “also recorded” stand apart in the source; their conditions may differ. Like-named read-outs stand apart in the source and are kept apart here.

Legend:
CYP2D6 [1] = settings: CYP2D6 with MDMA in human liver microsomes; ref Heydari et al. [2004]; cited from earlier work
CYP2D6 [2] = settings: humans; ref O'Mathuna et al. [2008]; cited from earlier work
[3] = type: in vivo, rat; settings: rats
[4] = Pharmacokinetics of diclofenac in rats after 3 days administration of sesamin; type: in vivo, rat; settings: for AUC(0-t) / Cmax / Tmax / half-life: rat, plasma, po, 10 mg/kg; for AUC(0-t): AUC0–24 h; for AUC(0-t) / Cmax / Tmax: diclofenac 10 mg/kg bw intragastric; for half-life: t1/2, diclofenac 10 mg/kg bw intragastric
CYP2C9 [5] = settings: cited from earlier work
[6] = Estimation of the maximum inlet concentration to the liver; design: species or system human; settings: for absorption rate constant: assumed, roughly estimated from the data by Tomimori et al. [2013]; for maximum inlet concentration to the liver: humans, following the 50 mg oral dose, eqn. 1
[7] = humans, sesamin supplement 50 mg/day for 28 days; ref Tomimori et al. [2013]; cited from earlier work
[8] = Plasma concentration of sesamin in rats; type: in vivo; settings: rat, po, 100 mg/kg
Outline: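 Test compound in corn oil was given intragastrically by feeding needle. The organic phase was dried and the residue taken up in 100 μL acetonitrile. HPLC: methanol/0.05% TFA gradient, fluorescence ex 298/em 325 nm; mean ± SD, n = 12.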

CYP2C9 [9] = target: CYP2C9 (Homo sapiens, UniProt P11712); type: biochemical; settings: human liver microsomes, pH 7.4, probe diclofenac (100 μmol/L), diclofenac hydroxylation
Sequence of CYP2C9 (Homo sapiens, UniProt P11712) (P11712 whole entry): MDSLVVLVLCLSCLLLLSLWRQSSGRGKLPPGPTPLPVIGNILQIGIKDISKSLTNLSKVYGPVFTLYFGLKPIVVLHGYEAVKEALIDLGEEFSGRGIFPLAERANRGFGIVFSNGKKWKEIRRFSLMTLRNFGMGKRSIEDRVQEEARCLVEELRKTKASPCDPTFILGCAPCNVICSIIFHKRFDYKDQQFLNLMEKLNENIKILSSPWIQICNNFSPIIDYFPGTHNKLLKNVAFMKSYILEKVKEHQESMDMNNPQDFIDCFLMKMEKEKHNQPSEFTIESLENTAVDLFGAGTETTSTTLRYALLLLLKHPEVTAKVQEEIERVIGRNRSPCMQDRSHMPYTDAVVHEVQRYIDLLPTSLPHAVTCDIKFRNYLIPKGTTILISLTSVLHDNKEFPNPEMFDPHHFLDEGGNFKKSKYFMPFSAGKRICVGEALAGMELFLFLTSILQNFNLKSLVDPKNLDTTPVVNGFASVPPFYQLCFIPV

recombinant rat CYP2C11 = target: T1, recombinant rat CYP2C11 (Rattus norvegicus, UniProt P08683); experiment: Sesamin-induced difference spectrum of recombinant rat CYP2C11; type: biochemical; settings: recombinant rat CYP2C11, NADPH, 20 μmol/L sesamin
T1 sequence (P08683 1-500): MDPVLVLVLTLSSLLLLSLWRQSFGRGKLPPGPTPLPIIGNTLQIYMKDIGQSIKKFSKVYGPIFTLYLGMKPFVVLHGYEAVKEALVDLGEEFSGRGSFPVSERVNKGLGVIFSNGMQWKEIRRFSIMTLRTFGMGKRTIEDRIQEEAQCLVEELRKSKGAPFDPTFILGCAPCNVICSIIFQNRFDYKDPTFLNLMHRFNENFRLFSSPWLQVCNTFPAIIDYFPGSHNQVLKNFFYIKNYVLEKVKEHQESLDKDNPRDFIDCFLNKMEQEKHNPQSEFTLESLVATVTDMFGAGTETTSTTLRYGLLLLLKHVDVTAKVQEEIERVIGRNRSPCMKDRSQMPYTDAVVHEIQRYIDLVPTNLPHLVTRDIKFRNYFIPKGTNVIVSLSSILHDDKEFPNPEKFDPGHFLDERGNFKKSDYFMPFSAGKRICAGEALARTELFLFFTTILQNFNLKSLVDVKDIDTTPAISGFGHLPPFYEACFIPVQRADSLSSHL
Outline: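 Recombinant rat CYP2C11 from baculovirus-infected insect cells (50 pmol/mL) with 1 mmol/L NADPH in 100 mmol/L phosphate (pH 7.4) at 37°C. Test compound in DMSO (20 μmol/L final) went into the sample cuvette and an equal volume of DMSO into the reference. Difference spectra were recorded over 400–500 nm after 7 and 60 min incubation.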

[10] = tested on: CYP2C-mediated diclofenac hydroxylation activity; type: in vivo, rat; settings: rats, sesamin 0, 10, 100 mg/kg bw for 7 days
Outline: (§1)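 Male Sprague–Dawley rats were acclimated for 7 days before dosing. Liver microsomes: liver rinsed in ice-cold saline, homogenized in four volumes of ice-cold 1.15% KCl, spun at 10,000g for 20 min, then the supernatant at 100,000g for 60 min. The pellet was resuspended in 20 mmol/L phosphate buffer (pH 7.4) with 1.15% KCl. Protein was measured by bicinchoninate assay.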

rat CYP2C = type: in vivo; settings: rats, sesamin 0, 10, 100 mg/kg bw for 7 days
Outline: as §1

[11] = assumed; ref Moazzami et al. [2007]; cited from earlier work
[12] = target: T2, CYP2C in rat liver microsomes (CYP2C11) (Rattus norvegicus, UniProt P08683); type: biochemical
T2 sequence (P08683 1-500): T1 sequence (P08683 1-500)

[13] = tested on: rat CYP2C (rat liver microsomes); type: biochemical
Outline: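 Rat liver microsomes (0.5 mg protein/mL) with 1 mmol/L NADPH in 100 mmol/L phosphate (pH 7.4), 37°C. Test compound in DMSO (20 μmol/L final) versus DMSO reference. Difference spectra (400–500 nm) were taken at 0–120 min, tracking A459 minus A500. Parent and catechol metabolites were quantified in parallel by HPLC of methanol-quenched aliquots taken at the same times. Mean ± SD, at least duplicates.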

[14] = Hepatic sesamin concentration in rats; type: in vivo; settings: rat, liver, oral, 100 mg/kg
[15] = after sesamin 10 mg/kg bw for 3 days
[16] = after sesamin 100 mg/kg bw for 3 days
[17] = control (0 mg/kg bw sesamin for 3 days)

Q: With `CNC(C)Cc1ccc2c(c1)OCO2` (centres unmarked) [MDMA, 3,4-Methylenedioxymethamphetamine] as the compound, how does the kinact (CYP2D6 [1]) read?
A: The kinact was 0.12 to 0.26 min⁻¹.

Q: And the “increase of dextromethorphan AUC0-8 h when administered with MDMA” value (CYP2D6 [2])?
A: Its value is “approximately 10 fold”.

Q: What about the “increase of dextromethorphan AUC after MDMA administration” value (CYP2D6 [2]) of the same compound?
A: The value was “approximately 10 fold”.

Q: What about the “increase of dextromethorphan Cmax after MDMA administration” value (CYP2D6 [2]) of the same compound?
A: The value was “approximately 10 fold”.

Q: For `O=C(O)Cc1ccccc1Nc1c(Cl)cccc1Cl` [diclofenac], which AUC(0-t) ([3]; rat, plasma, po, 10 mg/kg, AUC0–24 h, diclofenac 10 mg/kg bw intragastric, control (0 mg/kg bw sesamin at same time)) is on record?
A: The AUC(0-t) was 5480 ng·h/mL.

Q: What about the Cmax ([3]; rat, plasma, po, 10 mg/kg, Cmax, diclofenac 10 mg/kg bw intragastric, control (0 mg/kg bw sesamin at same time)) of the same compound?
A: The Cmax was 2100 ± 1700 ng/mL.

Q: What about the Tmax ([3]; rat, plasma, po, 10 mg/kg, Tmax, diclofenac 10 mg/kg bw intragastric, control (0 mg/kg bw sesamin at same time)) of the same compound?
A: The Tmax was 5.6 min.

Q: And the half-life ([3]; rat, plasma, po, 10 mg/kg, t1/2, diclofenac 10 mg/kg bw intragastric, control (0 mg/kg bw sesamin at same time))?
A: Its half-life is 9.8 ± 5.1 h.

Q: What about the AUC(0-t) [4, 15] of the same compound?
A: The AUC(0-t) was 4620 ng·h/mL.

Q: What about the AUC(0-t) [4, 16] of the same compound?
A: The AUC(0-t) was 6930 ng·h/mL.

Q: What about the AUC(0-t) [4, 17] of the same compound?
A: Its AUC(0-t) is 4880 ng·h/mL.

Q: What about the Cmax [4, 15] of the same compound?
A: The Cmax was 1200 ± 500 ng/mL.

Q: What about the Cmax [4, 16] of the same compound?
A: Its Cmax is 1300 ± 600 ng/mL.

Q: And the Cmax [4, 17]?
A: Its Cmax is 1800 ± 800 ng/mL.

Q: And the Tmax [4, 15]?
A: Its Tmax is 7 min.

Q: What about the Tmax [4, 16] of the same compound?
A: The Tmax was 7.2 min.

Q: And the Tmax [4, 17]?
A: The Tmax was 5.4 min.

Q: And the half-life [4, 15]?
A: The half-life was 14.8 ± 9.3 h.

Q: And the half-life [4, 16]?
A: Its half-life is 11.1 ± 6.8 h.

Q: What about the half-life [4, 17] of the same compound?
A: The half-life was 10.6 ± 2.9 h.

Q: For `c1cc2c(cc1[C@H]1OC[C@H]3[C@@H]1CO[C@@H]3c1ccc3c(c1)OCO3)OCO2` [episesamin], which “kinact/Ki value for recombinant human CYP2C9 relative to sesamin” value (CYP2C9 [5]; recombinant human CYP2C9, ref previous studies of the authors) is on record?
A: The value was “five times smaller”.

Q: What about the “kinact/Ki app for CYP2C9 relative to sesamin” value (CYP2C9 [5]; ref Yasuda et al. [2012]) of the same compound?
A: The value was “approximately one-fifth”.

Q: And the absorption rate constant [6]?
A: The absorption rate constant was 1.5 h⁻¹.

Q: And the “maximum inlet concentration to the liver” value [6]?
A: The value was 410 nmol/L.

Q: And the “accumulation after repeated administration” value [7]?
A: The value was “did not detect the accumulation; also recorded: no accumulation”.

Q: Which “effect of sesamin on the diclofenac pharmacokinetics” value ([3]; sesamin 0, 10, 100 mg/kg bw and diclofenac 10 mg/kg bw simultaneously) does the source give for `c1cc2c(cc1[C@H]1OC[C@H]3[C@@H]1CO[C@@H]3c1ccc3c(c1)OCO3)OCO2` [sesamin] here?
A: Its value is “no significant effects”.

Q: What about the kinact (CYP2C9 [5]; CYP2C9 with sesamin in human liver microsomes, ref Yasuda et al. [2010]) of the same compound?
A: Its kinact is 0.13 min⁻¹.

Q: And the Cmax [8]?
A: Its Cmax is 33 ng/mL and 94 nM.

Q: And the Tmax [8]?
A: The Tmax was 1.2 ± 0.6 h.

Q: What about the kinact (CYP2C9 [9]) of the same compound?
A: The kinact was 0.00217 s⁻¹.

Q: And the kinact/KI (CYP2C9 [9])?
A: The kinact/KI was 96.7 M⁻¹ s⁻¹.

Q: What about the “peak of sesamin-induced difference spectrum (MI complex)” value (recombinant rat CYP2C11) of the same compound?
A: Its value is 459 nm.

Q: And the “diclofenac hydroxylation activity in liver microsomes” value [10]?
A: The value was “no significant effects; also recorded: no significant differences; also recorded: no remarkable change”.

Q: What about the “expression of CYP2C protein in liver microsomes” value (rat CYP2C) of the same compound?
A: The value was “no significant differences; also recorded: no remarkable change”.

Q: What about the “effect of sesamin on pharmacokinetic parameters of diclofenac (Cmax, Tmax, AUC)” value ([4]; sesamin 0, 10, 100 mg/kg bw for 3 days, then diclofenac 10 mg/kg bw) of the same compound?
A: Its value is “No significant differences”.

Q: And the absorption rate constant [6]?
A: The absorption rate constant was 0.5 h⁻¹.

Q: And the “maximum inlet concentration to the liver” value [6]?
A: Its value is 130 nmol/L.

Q: What about the “accumulation after repeated administration” value [7] of the same compound?
A: Its value is “did not detect the accumulation; also recorded: no accumulation”.

Q: And the fraction absorbed [11]?
A: The fraction absorbed was 30%.

Q: And the kinact [12]?
A: Its kinact is 0.00132 s⁻¹.

Q: What about the “inhibition of 4'- and 5-hydroxylation activities toward diclofenac” value ([12]; rat liver microsomes, sesamin 0-50 μmol/L, preincubation 0, 5, 10 min) of the same compound?
A: Its value is “time- and concentration-dependently inhibited”.

Q: And the kinact/KI ([12]; read-out: kinact/Ki app)?
A: Its kinact/KI is 48.3 M⁻¹ s⁻¹.

Q: And the “half-life time of the MI complex of sesamin” value ([13]; rat liver microsomes)?
A: Its value is 0.167 h.

Q: What about the “time to disappearance of the 459 nm peak after the termination of the metabolism” value ([13]; rat liver microsomes) of the same compound?
A: The value was ≤ 30 min.

Q: What about the “conversion of sesamin to SC-2 via SC-1” value ([13]; rat liver microsomes 0.5 mg/mL, 20 μmol/L sesamin, at 60 min) of the same compound?
A: Its value is “almost all of sesamin was converted to SC-2 via SC-1”.

Q: What about the “peak of sesamin-induced difference spectrum (MI complex)” value ([13]; rat liver microsomes, NADPH, 20 μmol/L sesamin, 37°C) of the same compound?
A: The value was 459 nm.

Q: What about the concentration at 1 h [14] of the same compound?
A: The concentration at 1 h was 390 ng/g and 1.1 µM.
